Measured values: ChEMBL document CHEMBL3763086, “Salicylanilide N-monosubstituted carbamates: Synthesis and in vitro antimicrobial activity” (2016)
Values after ≈ are worked out from the molar mass of the structure shown.

What was measured:
Type in all cases: functional
[1] = system: Trichophyton mentagrophytes; assay: Antifungal activity against Trichophyton mentagrophytes 445 after 120 hrs by microbroth dilution method; details: Trichophyton mentagrophytes, 445, 120 h
Candida tropicalis [2] = assay: Antifungal activity against Candida tropicalis 156 after 48 hrs by microbroth dilution method; details: Candida tropicalis, 156, 48 h
[3] = system: Staphylococcus epidermidis; assay: Antibacterial activity against Staphylococcus epidermidis H 6966/08 after 48 hrs by microbroth dilution method; details: H 6966/08, 48 h
Outline: (§1)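 Microbroth dilution modified per M07-A07 in Mueller-Hinton broth, pH 7.4 (±0.2). Inoculum in sterile water adjusted to 0.5 McFarland. MIC taken as growth reduction of at least 90% (IC90) versus control, read visually and at 540 nm after 24 and 48 h incubation in the dark.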

Staphylococcus aureus [4] = assay: Antibacterial activity against methicillin-resistant Staphylococcus aureus H 5996/08 after 48 hrs by microbroth dilution method; details: H 5996/08, 48 h
Outline: (§2)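 Microdilution broth method modified after M07-A07 in Mueller-Hinton broth adjusted to pH 7.4 (±0.2). Inoculum prepared in sterile water to 0.5 McFarland (1.5 × 10^8 CFU/mL). MIC taken as growth reduction versus control (IC95 per table header), read visually and spectrophotometrically at 540 nm after 24 and 48 h incubation in the dark.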

Pichia kudriavzevii [5] = assay: Antifungal activity against Candida krusei E28 after 48 hrs by microbroth dilution method; details: E28, 48 h
Staphylococcus aureus [6] = assay: Antibacterial activity against methicillin-resistant Staphylococcus aureus H 5996/08 after 24 hrs by microbroth dilution method; details: H 5996/08, 24 h; outline: as §2
Trichosporon asahii [7] = assay: Antifungal activity against Trichosporon asahii 1188 after 48 hrs by microbroth dilution method; details: Trichosporon asahii, 1188, 48 h
Enterococcus sp. [8] = assay: Antibacterial activity against Enterococcus sp. J 14365/08 after 48 hrs by microbroth dilution method; details: J 14365/08, 48 h; outline: as §1
[9] = system: Staphylococcus epidermidis; assay: Antibacterial activity against Staphylococcus epidermidis H 6966/08 after 24 hrs by microbroth dilution method; details: H 6966/08, 24 h; outline: as §1
Nakaseomyces glabratus [10] = assay: Antifungal activity against Candida glabrata 20/I after 48 hrs by microbroth dilution method
Staphylococcus aureus [11] = assay: Antibacterial activity against Staphylococcus aureus CCM 4516/08 after 48 hrs by microbroth dilution method; details: CCM 4516/08, 48 h; outline: as §2
[12] = system: Trichophyton mentagrophytes; assay: Antifungal activity against Trichophyton mentagrophytes 445 after 72 hrs by microbroth dilution method; details: Trichophyton mentagrophytes, 445, 72 h
Enterococcus sp. [13] = assay: Antibacterial activity against Enterococcus sp. J 14365/08 after 24 hrs by microbroth dilution method; details: J 14365/08, 24 h; outline: as §1
Lichtheimia corymbifera [14] = assay: Antifungal activity against Absidia corymbifera 272 after 48 hrs by microbroth dilution method; details: Lichtheimia corymbifera, 272, 48 h
Candida albicans [15] = assay: Antifungal activity against Candida albicans ATCC 44859 after 48 hrs by microbroth dilution method; details: ATCC 44859, 48 h
Klebsiella pneumoniae [16] = assay: Antibacterial activity against Klebsiella pneumoniae D 11750/08 after 24 hrs by microbroth dilution method; details: D 11750/08, 24 h; outline: as §1
Pichia kudriavzevii [17] = assay: Antifungal activity against Candida krusei E28 after 24 hrs by microbroth dilution method; details: E28, 24 h
Klebsiella pneumoniae [18] = assay: Antibacterial activity against ESBL-positive Klebsiella pneumoniae J 14368/08 after 24 hrs by microbroth dilution method; details: J 14368/08, 24 h; outline: as §1
Escherichia coli [19] = assay: Antibacterial activity against Escherichia coli CCM 4517 after 24 hrs by microbroth dilution method; details: CCM 4517, 24 h; outline: as §1
Candida tropicalis [20] = assay: Antifungal activity against Candida tropicalis 156 after 24 hrs by microbroth dilution method; details: Candida tropicalis, 156, 24 h
Klebsiella pneumoniae [21] = assay: Antibacterial activity against Klebsiella pneumoniae D 11750/08 after 48 hrs by microbroth dilution method; details: D 11750/08, 48 h; outline: as §1
Nakaseomyces glabratus [22] = assay: Antifungal activity against Candida glabrata 20/I after 24 hrs by microbroth dilution method
Klebsiella pneumoniae [23] = assay: Antibacterial activity against ESBL-positive Klebsiella pneumoniae J 14368/08 after 48 hrs by microbroth dilution method; details: J 14368/08, 48 h; outline: as §1
Lichtheimia corymbifera [24] = assay: Antifungal activity against Absidia corymbifera 272 after 24 hrs by microbroth dilution method; details: Lichtheimia corymbifera, 272, 24 h
Staphylococcus aureus [25] = assay: Antibacterial activity against Staphylococcus aureus CCM 4516/08 after 24 hrs by microbroth dilution method; details: CCM 4516/08, 24 h; outline: as §1
Candida albicans [26] = assay: Antifungal activity against Candida albicans ATCC 44859 after 24 hrs by microbroth dilution method; details: ATCC 44859, 24 h
Trichosporon asahii [27] = assay: Antifungal activity against Trichosporon asahii 1188 after 24 hrs by microbroth dilution method; details: Trichosporon asahii, 1188, 24 h
Escherichia coli [28] = assay: Antibacterial activity against Escherichia coli CCM 4517 after 48 hrs by microbroth dilution method; details: CCM 4517, 48 h; outline: as §1

| SMILES | MIC [1] | MIC (Candida tropicalis [2]) | MIC [3] | MIC (Staphylococcus aureus [4]) | MIC (Pichia kudriavzevii [5]) | MIC (Staphylococcus aureus [6]) | MIC (Trichosporon asahii [7]) | MIC (Enterococcus sp. [8]) | MIC [9] | MIC (Nakaseomyces glabratus [10]) | MIC (Staphylococcus aureus [11]) | MIC [12] | MIC (Enterococcus sp. [13]) | MIC (Lichtheimia corymbifera [14]) | MIC (Candida albicans [15]) | MIC (Klebsiella pneumoniae [16]) | MIC (Pichia kudriavzevii [17]) | MIC (Klebsiella pneumoniae [18]) | MIC (Escherichia coli [19]) | MIC (Candida tropicalis [20]) | also measured |
| --- | --- | --- | --- | --- | --- | --- | --- | --- | --- | --- | --- | --- | --- | --- | --- | --- | --- | --- | --- | --- | --- |
| O=C(NC1CCCCC1)Oc1ccccc1C(=O)Nc1ccccc1 | > 500 µM | > 500 µM | 500 µM (≈ 169 µg/mL) | 500 µM (≈ 169 µg/mL) | > 500 µM | 500 µM (≈ 169 µg/mL) | > 500 µM | 500 µM (≈ 169 µg/mL) | 500 µM (≈ 169 µg/mL) | > 500 µM | 250 µM (≈ 84.6 µg/mL) | > 500 µM | 500 µM (≈ 169 µg/mL) | > 500 µM | > 500 µM | > 500 µM | > 500 µM | > 500 µM | > 500 µM | > 500 µM | MIC (Klebsiella pneumoniae [21]): > 500 µM; MIC (Nakaseomyces glabratus [22]): > 500 µM; MIC (Klebsiella pneumoniae [23]): > 500 µM; MIC (Lichtheimia corymbifera [24]): > 500 µM; MIC (Staphylococcus aureus [25]): 250 µM (≈ 84.6 µg/mL); MIC (Candida albicans [26]): > 500 µM; MIC (Trichosporon asahii [27]): > 500 µM; MIC (Escherichia coli [28]): > 500 µM |
| O=C(NCc1ccccc1)Oc1ccc(Cl)cc1C(=O)Nc1ccc(F)cc1 | 250 µM (≈ 99.7 µg/mL) | > 250 µM | 15.6 µM (≈ 6.23 µg/mL) | 31.2 µM (≈ 12.5 µg/mL) | > 250 µM | 15.6 µM (≈ 6.23 µg/mL) | > 250 µM | > 500 µM | 15.6 µM (≈ 6.23 µg/mL) | > 250 µM | 15.6 µM (≈ 6.23 µg/mL) | 250 µM (≈ 99.7 µg/mL) | > 500 µM | > 250 µM | > 250 µM | > 500 µM | 250 µM (≈ 99.7 µg/mL) | > 500 µM | > 500 µM | > 250 µM | MIC (Klebsiella pneumoniae [21]): > 500 µM; MIC (Nakaseomyces glabratus [22]): 125 µM (≈ 49.9 µg/mL); MIC (Klebsiella pneumoniae [23]): > 500 µM; MIC (Lichtheimia corymbifera [24]): 250 µM (≈ 99.7 µg/mL); MIC (Staphylococcus aureus [25]): 15.6 µM (≈ 6.23 µg/mL); MIC (Candida albicans [26]): 250 µM (≈ 99.7 µg/mL); MIC (Trichosporon asahii [27]): 125 µM (≈ 49.9 µg/mL); MIC (Escherichia coli [28]): > 500 µM |
| O=C(Nc1ccccc1)Oc1ccc(Cl)cc1C(=O)Nc1ccc(F)cc1 | 15.6 µM (≈ 6.01 µg/mL) | > 250 µM | 7.81 µM (≈ 3.01 µg/mL) | 7.81 µM (≈ 3.01 µg/mL) | > 250 µM | 7.81 µM (≈ 3.01 µg/mL) | > 250 µM | 250 µM (≈ 96.2 µg/mL) | 7.81 µM (≈ 3.01 µg/mL) | > 250 µM | 7.81 µM (≈ 3.01 µg/mL) | 3.9 µM (≈ 1.5 µg/mL) | 250 µM (≈ 96.2 µg/mL) | > 250 µM | > 250 µM | 250 µM (≈ 96.2 µg/mL) | > 250 µM | 250 µM (≈ 96.2 µg/mL) | > 500 µM | > 250 µM | MIC (Klebsiella pneumoniae [21]): 250 µM (≈ 96.2 µg/mL); MIC (Nakaseomyces glabratus [22]): > 250 µM; MIC (Klebsiella pneumoniae [23]): 250 µM (≈ 96.2 µg/mL); MIC (Lichtheimia corymbifera [24]): > 250 µM; MIC (Staphylococcus aureus [25]): 7.81 µM (≈ 3.01 µg/mL); MIC (Candida albicans [26]): > 250 µM; MIC (Trichosporon asahii [27]): > 250 µM; MIC (Escherichia coli [28]): > 500 µM |
| O=C(Nc1ccccc1)Oc1ccccc1C(=O)Nc1ccccc1 | 125 µM (≈ 41.5 µg/mL) | > 500 µM | 500 µM (≈ 166 µg/mL) | 500 µM (≈ 166 µg/mL) | > 500 µM | 500 µM (≈ 166 µg/mL) | > 500 µM | > 500 µM | 500 µM (≈ 166 µg/mL) | > 500 µM | 500 µM (≈ 166 µg/mL) | 125 µM (≈ 41.5 µg/mL) | > 500 µM | > 500 µM | > 500 µM | > 500 µM | > 500 µM | > 500 µM | > 500 µM | > 500 µM | MIC (Klebsiella pneumoniae [21]): > 500 µM; MIC (Nakaseomyces glabratus [22]): > 500 µM; MIC (Klebsiella pneumoniae [23]): > 500 µM; MIC (Lichtheimia corymbifera [24]): > 500 µM; MIC (Staphylococcus aureus [25]): 500 µM (≈ 166 µg/mL); MIC (Candida albicans [26]): > 500 µM; MIC (Trichosporon asahii [27]): > 500 µM; MIC (Escherichia coli [28]): > 500 µM |
| O=C(NCc1ccccc1)Oc1ccccc1C(=O)Nc1ccccc1 | 15.6 µM (≈ 5.41 µg/mL) | 125 µM (≈ 43.3 µg/mL) | 500 µM (≈ 173 µg/mL) | 500 µM (≈ 173 µg/mL) | 125 µM (≈ 43.3 µg/mL) | 500 µM (≈ 173 µg/mL) | 125 µM (≈ 43.3 µg/mL) | > 500 µM | 500 µM (≈ 173 µg/mL) | 250 µM (≈ 86.6 µg/mL) | 250 µM (≈ 86.6 µg/mL) | 15.6 µM (≈ 5.41 µg/mL) | > 500 µM | > 500 µM | 125 µM (≈ 43.3 µg/mL) | > 500 µM | 125 µM (≈ 43.3 µg/mL) | > 500 µM | > 500 µM | 125 µM (≈ 43.3 µg/mL) | MIC (Klebsiella pneumoniae [21]): > 500 µM; MIC (Nakaseomyces glabratus [22]): 250 µM (≈ 86.6 µg/mL); MIC (Klebsiella pneumoniae [23]): > 500 µM; MIC (Lichtheimia corymbifera [24]): > 500 µM; MIC (Staphylococcus aureus [25]): 250 µM (≈ 86.6 µg/mL); MIC (Candida albicans [26]): 125 µM (≈ 43.3 µg/mL); MIC (Trichosporon asahii [27]): 125 µM (≈ 43.3 µg/mL); MIC (Escherichia coli [28]): > 500 µM |
